Assay results reported in paper PMC5903260 (British Journal of Clinical Pharmacology, 2018).
Like-named read-outs stand apart in the source and are kept apart here.

How the values were obtained:
[1] = format: in vivo, human; conditions: for Cmax: C max; for measured plasma concentrations of metabolites: all samples after regorafenib eye drops, below LLOQ (2 μg l^−1)
How it was run: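 Plasma was sampled from predose to 7 days after a single dose, or to 14 days after the last of 14 days' dosing, with dense early time points. Parent and metabolites M-2 and M-5 were measured by validated LC-MS/MS; LLOQ was 0.1 µg l⁻¹ for parent and 2 µg l⁻¹ for metabolites. AUC over dosing intervals, AUC₀₋tlast, Cav, Cmax, Cmin, t1/2 and accumulation ratios were derived, with log-normal ANOVA for dose proportionality.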

[2] = Safety, tolerability and functional ocular assessments in healthy volunteers; format: in vivo, human
How it was run: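 Randomized, double-masked, placebo-controlled ascending-dose design: four cohorts of 12 healthy men (9 active, 3 placebo). Drops of 30 mg ml⁻¹ (25 μl) were given to the left eye as 0.75 mg once, or 0.75 mg bid or tid for 14 days, or 1.5 mg tid for 3 days then both eyes to 14 days. Ocular symptoms were scored 5 min post-dose on a four-point scale. Visual acuity was tested at 4 m per ETDRS protocol.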

[3] = cited from earlier work
[4] = Subject rating of treatment; format: in vivo, human; conditions: numerical rating scale 0 (none) to 10 (very severe); comparable with placebo
[5] = all regorafenib cohorts pooled (n = 36)

SMILES: CNC(=O)c1cc(Oc2ccc(NC(=O)Nc3ccc(Cl)c(C(F)(F)F)c3)c(F)c2)ccn1 [Regorafenib]
- C av0–8 ([1]; first dose, Cohort 1, 0.75 mg single dose, plasma, geometric mean/%CV (range)): 0.0377 ng/mL
- C av0–8 ([1]; first dose, Cohort 3, 0.75 mg tid (2.25 mg day^−1), plasma, geometric mean/%CV (range)): 0.0352 ng/mL
- C av0–8 ([1]; first dose, Cohort 4, 1.5 mg tid (9.0 mg day^−1), plasma, geometric mean/%CV (range)): 0.0564 ng/mL
- Tmax ([1]; human, plasma, topical, tmax,md (time to reach maximum plasma concentration following multiple drug administration), individual subjects, after the last dose): 0 to 12 h
- Cav0–12md (average concentration over the 12h dosing interval) ([1]; last dose, 0.75 mg bid (Cohort 2)): 3.39 ng/mL
- C av0–8,md ([1]; last dose, Cohort 3, 0.75 mg tid (2.25 mg day^−1), geometric mean/%CV (range)): 4.01 ng/mL
- C av0–8,md ([1]; last dose, Cohort 4, 1.5 mg tid (9.0 mg day^−1), geometric mean/%CV (range)): 12.2 ng/mL
- AUC ([1]; male, human, plasma, topical, 0.75 mg): 40.7 ng·h/mL
- AUC(0-t) ([1]; male, human, plasma, topical, 0.75 mg, AUC 0–8, first dose, Cohort 2, 0.75 mg bid (1.5 mg day^−1), geometric mean/%CV (range)): 0.255 ng·h/mL
- AUC(0-t) ([1]; male, human, plasma, topical, 0.75 mg, AUC 0–8, first dose, Cohort 3, 0.75 mg tid (2.25 mg day^−1), geometric mean/%CV (range)): 0.282 ng·h/mL
- AUC(0-t) ([1]; male, human, plasma, topical, 0.75 mg, AUC0–tlast, Cohort 1, 0.75 mg single dose): 39.2 ng·h/mL
- Cmax ([1]; male, human, plasma, topical, 0.75 mg, first dose, Cohort 1, 0.75 mg single dose, geometric mean/%CV (range)): 0.42 ng/mL
- Cmax ([1]; male, human, plasma, topical, 0.75 mg, first dose, Cohort 2, 0.75 mg bid (1.5 mg day^−1), geometric mean/%CV (range)): 0.234 ng/mL
- Cmax ([1]; male, human, plasma, topical, 0.75 mg, first dose, Cohort 3, 0.75 mg tid (2.25 mg day^−1), geometric mean/%CV (range)): 0.186 ng/mL
- Tmax ([1]; male, human, plasma, topical, 0.75 mg, t max, first dose, Cohort 1, 0.75 mg single dose, median (range)): 24 h
- Tmax ([1]; male, human, plasma, topical, 0.75 mg, t max, first dose, Cohort 2, 0.75 mg bid (1.5 mg day^−1), median (range)): 11.9 h
- Tmax ([1]; male, human, plasma, topical, 0.75 mg, t max, first dose, Cohort 3, 0.75 mg tid (2.25 mg day^−1), median (range)): 7.92 h
- AUC(0-t) ([1]; male, human, plasma, topical, 1.5 mg, AUC 0–8, first dose, Cohort 4, 1.5 mg tid (9.0 mg day^−1), geometric mean/%CV (range)): 0.451 ng·h/mL
- Cmax ([1]; male, human, plasma, topical, 1.5 mg, first dose, Cohort 4, 1.5 mg tid (9.0 mg day^−1), geometric mean/%CV (range)): 0.302 ng/mL
- Tmax ([1]; male, human, plasma, topical, 1.5 mg, t max, first dose, Cohort 4, 1.5 mg tid (9.0 mg day^−1), median (range)): 8 h
- day when steady state was reached ([1]; multiple-dose regimens, plasma concentrations): 7 days
- safety and tolerability over the dose range ([2]; 0.75 mg single dose to 1.5 mg tid both eyes (9 mg day^−1), 30 mg ml^−1, 14 days): safe and well tolerated
- eyelid redness and oedema, conjunctival hyperaemia and oedema ([2]; across all regorafenib cohorts): mild and comparable with the effects of placebo
- subjects with a burning sensation [2, 5]: 25%
- subjects with a foreign body sensation [2, 5]: 17%
- subjects with a transient reduction in visual acuity [2, 5]: 31%
- subjects with blurred vision after solicited questioning [2, 5]: 97%
- subjects with increased lacrimation [2, 5]: 8%
- subjects with itching [2, 5]: 17%
- subjects with lid oedema [2, 5]: 8%
- subjects with ocular/conjunctival redness [2, 5]: 19%
- effect on electrocardiographic parameters ([2]; healthy volunteers, eye drops): No effect
- apparent terminal elimination t1/2 after oral administration [3]: 20 to 30 h
- pain and discomfort ratings [4]: mostly 0

SMILES: NC(=O)c1cc(Oc2ccc(NC(=O)Nc3ccc(Cl)c(C(F)(F)F)c3)c(F)c2)cc[n+]1[O-] [M‐5]
- measured plasma concentrations of metabolites [1]: < 2 µg/L

SMILES: CNC(=O)c1cc(Oc2ccc(NC(=O)Nc3ccc(Cl)c(C(F)(F)F)c3)c(F)c2)cc[n+]1[O-] [M‐2]
- measured plasma concentrations of metabolites [1]: < 2 µg/L
